Experimental data taken from PubChem BioAssay AID540266 (Southern Research Specialized Biocontainment Screening …, 2011).
Values joined by “and” are separate entries in the source; they are usually repeats but may differ in a detail not shown here. Equal values may be shown once. Active and inactive are the calls of the source.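 Rule for the calls: active = any dose giving under 70% viability, per first replicate; inactive = the rest.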

What was measured:
[1] = HEp-2 cell cytotoxicity, dose response, cytotoxicity control for RSV inhibitor project, CellTiter-Glo luminescence, synthesized compounds, set 11 (AID 540266); details: HEp-2 cell viability, luminescence (CellTiter-Glo); at 200 µM (top of the series)
Procedure, shortened: (§1)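 Test system: uninfected HEp-2 cells; buffer or medium: DMEM/F12 with FBS; compound dosing: Eight-concentration twofold dilution series, 0.5% DMSO final; times: 6 d compound exposure, 37 °C; measured by: CellTiter-Glo luminescence; evaluation: % viability and CC50 from constrained 4-parameter fit; repeats: triplicate wells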

[2] = system: HEp-2 cell viability, luminescence (CellTiter-Glo); assay: as above
Procedure, shortened: as §1

SMILES | viability [1] | CC50 [2]
Cc1ccc(Cn2c(=O)n(Cc3ccc(C(=O)Nc4ccncc4)cc3)c(=O)c3ccccc32)cc1 | 84% (inactive) | 
Cc1ccc(C)c(NC(=O)[C@@H]2CCCN2S(=O)(=O)c2cccc3cccnc23)c1 |  | 34.7 µM and 32.9 µM
COCCCNC(=O)c1ccc(Cn2c(=O)c3ccccc3n(Cc3ccc(C)c(C(F)(F)F)c3)c2=O)cc1 |  | 71.3 µM
COCCCNC(=O)c1ccc(Cn2c(=O)c3ccccc3n(Cc3ccc([N+](=O)[O-])cc3)c2=O)cc1 |  | 113 µM
Cc1ccc(Cn2c(=O)n(Cc3ccc(C(=O)NC(C)(C)C)cc3)c(=O)c3ccccc32)cc1 |  | 12.1 µM
COCCCNC(=O)c1ccc(Cn2c(=O)c3ccccc3n(Cc3ccccc3Br)c2=O)cc1 |  | 7.99 µM
COCCCNC(=O)c1ccc(Cn2c(=O)c3ccccc3n(Cc3cccc(Br)c3)c2=O)cc1 |  | 3.32 µM
COCCCNC(=O)c1ccc(Cn2c(=O)c3ccccc3n(Cc3ccccc3F)c2=O)cc1 |  | 7.1 µM
CCOCCCNC(=O)c1ccc(Cn2c(=O)c3ccccc3n(Cc3ccc(C)cc3)c2=O)cc1 |  | 8.5 µM
COCCCNC(=O)c1ccc(Cn2c(=O)c3ccccc3n(Cc3ccc(C(F)(F)F)cc3)c2=O)cc1 |  | 79.2 µM
COCCCNC(=O)c1ccc(Cn2c(=O)c3ccccc3n(Cc3ccc(OC)cc3)c2=O)cc1 |  | 149 µM
COCCCNC(=O)c1ccc(Cn2c(=O)c3ccccc3n(Cc3ccc(F)cc3)c2=O)cc1 |  | 7.09 µM
Cc1ccc(Cn2c(=O)n(Cc3ccc(C(=O)NCCCOC(C)C)cc3)c(=O)c3ccccc32)cc1 |  | 19.1 µM
COCCCNC(=O)c1ccc(Cn2c(=O)c3ccccc3n(Cc3ccc(Br)cc3)c2=O)cc1 |  | 138 µM
Cc1ccc(Cn2c(=O)n(Cc3ccc(C(=O)NCCCN(C)C)cc3)c(=O)c3ccccc32)cc1 |  | 15.1 µM
